Results taken from ChEMBL document CHEMBL1122096, “Narcotic antagonistic potency of bivalent ligands which contain beta-naltrexamine. Evidence for bridging between proximal recognition sites” (1982).

How the values were obtained:
Format in all cases: functional
[1] = species on record: Cavia porcellus; experiment: Tested for the narcotic antagonistic activity by measuring the ratio of the IC50 of the ethylketazocine in the presence and in the absence in guinea pig ileum at 2*10e-8M
Method in brief: (§1)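 Isolated-tissue antagonism assays: guinea pig ileum (GPI) against ethylketazocine or morphine, with antagonist at 2×10^-8 M; mouse vas deferens (MVD) against DADLE, with antagonist at 1×10^-7 M. The value is the agonist IC50 with antagonist divided by the agonist IC50 without antagonist, both measured in the same preparation, reported ± SE.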

[2] = species on record: Cavia porcellus; experiment: Tested for the narcotic antagonistic activity by measuring the ratio of the IC50 of the morphine in the presence and in the absence in guinea pig ileum at 2*10e-8M; method in brief: as §1
[3] = species on record: Cavia porcellus; experiment: Partial agonist activity was determined by measuring the % maximum agonist response in guinea pig ileum at 1*10e-8 M concentration of compound
[4] = species on record: Mus musculus; experiment: Partial agonist activity by measuring the % maximum agonist response in mouse vas deferens at 1*10e-7 M concentration of compound
[5] = species on record: Mus musculus; experiment: Tested for the narcotic antagonistic activity by measuring the ratio of the IC50 of the DADLE in the presence and in the absence in mouse vas deferens at 1*10e-7 M; method in brief: as §1
[6] = species on record: Cavia porcellus; experiment: Partial agonist activity was determined by measuring the % maximum agonist response in guinea pig ileum at 5*10e-7 M concentration of compound
[7] = species on record: Cavia porcellus; experiment: Partial agonist activity was determined by measuring the % maximum agonist response in guinea pig ileum at 3*10e-8 M concentration of compound
[8] = species on record: Cavia porcellus; experiment: Partial agonist activity was determined by measuring the % maximum agonist response in guinea pig ileum at 1*10e-6 M concentration of compound
[9] = species on record: Mus musculus; experiment: Partial agonist activity by measuring the % maximum agonist response in mouse vas deferens at 1*10e-6 M concentration of compound

`Oc1ccc2c3c1O[C@H]1[C@H](NCCOCCOCCN[C@H]4CC[C@]5(O)C6Cc7ccc(O)c8c7C5(CCN6CC5CC5)[C@@H]4O8)CC[C@@]4(O)C(C2)N(CC2CC2)CCC314` showed an IC50 ratio [1] of 16.91, an IC50 ratio [2] of 3.24 and a Max agonist response [3] of 10%. For the same compound, the Max agonist response [4] was 32% and the IC50 ratio [5] was 7.17.

Compound `Oc1ccc2c3c1O[C@H]1[C@H](NCCOCCOCCOCCOCCOCCN[C@H]4CC[C@]5(O)C6Cc7ccc(O)c8c7C5(CCN6CC5CC5)[C@@H]4O8)CC[C@@]4(O)C(C2)N(CC2CC2)CCC314` has an IC50 ratio [1] of 2.61, an IC50 ratio [2] of 5.75 and a Max agonist response [6] of 60%. For the same compound, the Max agonist response [4] was 26% and the IC50 ratio [5] was 30.67.

For `Cc1ccc(S(=O)(=O)OCCOCCOCCN[C@@H]2CC[C@@]3(O)C4Cc5ccc(O)c6c5C3(CCN4CC3CC3)[C@H]2O6)cc1` (stereo not given in full), the IC50 ratio [1] was 3.96, the IC50 ratio [2] was 3.78 and the Max agonist response [7] was 57%. For the same compound, the Max agonist response [4] was 27% and the IC50 ratio [5] was 4.29.

Compound `COCCOCCOCCN[C@@H]1CC[C@@]2(O)C3Cc4ccc(O)c5c4C2(CCN3CC2CC2)[C@H]1O5` (stereo not given in full) has an IC50 ratio [1] of 1.63, an IC50 ratio [2] of 3.45 and a Max agonist response [8] of 67%. For the same compound, the Max agonist response [9] was 49% and the IC50 ratio [5] was 2.09.
